Assay results published in ChEMBL document CHEMBL1949566 (Bioorg Med Chem Lett, 2012).

Target: T1, Type-1 angiotensin II receptor (Oryctolagus cuniculus, UniProt P34976)
T1 sequence (P34976 whole entry): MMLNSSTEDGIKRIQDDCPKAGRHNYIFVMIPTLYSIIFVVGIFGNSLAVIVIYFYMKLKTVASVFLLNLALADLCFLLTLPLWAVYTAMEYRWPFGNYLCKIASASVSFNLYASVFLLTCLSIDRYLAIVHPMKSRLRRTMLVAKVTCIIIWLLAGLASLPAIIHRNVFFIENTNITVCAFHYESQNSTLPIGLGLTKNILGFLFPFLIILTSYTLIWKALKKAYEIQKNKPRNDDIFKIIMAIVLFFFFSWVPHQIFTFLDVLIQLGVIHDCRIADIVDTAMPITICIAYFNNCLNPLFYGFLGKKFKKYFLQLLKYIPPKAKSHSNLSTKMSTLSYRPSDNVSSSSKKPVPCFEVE
Assay: Antagonist activity at angiotensin 2 receptor type 1 in New Zealand White rabbit descending thoracic aorta rings assessed as inhibition of angiotensin 2-induced contraction preincubated for 30 mins prior angiotensin 2 challenge
Type: functional, tissue-based
Settings: not given; call rule not given here
Outline: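 Aortic rings held at 2 g resting tension and equilibrated 60 min with repeated washing in Krebs bicarbonate solution. Responsiveness was checked with AngII, then a control cumulative AngII concentration–contractile response curve was run. After washout, test substance was incubated 30 min and a second AngII curve obtained.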
Work on `CCCCc1nc(C)c(CC(=S)N(CC)CC)c(=O)n1Cc1ccc(-c2ccccc2-c2nnn[nH]2)cc1` yielded an IC50 of 1.31 nM. Work on `CCCc1nc(C)c(CC(=O)O)c(=O)n1Cc1ccc(-c2ccccc2-c2nnn[nH]2)cc1` yielded an IC50 of 27.1 nM. For `CCCCc1nc(C)c(CC(=O)N(CC)CC)c(=O)n1Cc1ccc(-c2ccccc2-c2nnn[nH]2)cc1`, the IC50 was 30.8 nM. In the case of `CCCCc1nc(C)c(CC(=S)N(C)C)c(=O)n1Cc1ccc(-c2ccccc2-c2nnn[nH]2)cc1`, the IC50 is reported as 0.42 nM.

System: Rattus norvegicus
Assay: Antihypertensive activity in conscious spontaneously hypertensive rat assessed as decrease in mean arterial blood pressure at 10 mg/kg, po at 5 hrs post dose
Type: functional, Artery
Set-up: scale not given: the % may be the effect or the level left
Settings: not given
Outline: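 SHRs were acclimatized 10 weeks, then habituated for 7 days to 37 °C chamber prewarming for 10 min, restraint and a tail cuff with pulse sensor. After stabilization, 10 mg/kg was given orally.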
Compound `CCCCc1nc(C)c(CC(=S)N(C)C)c(=O)n1Cc1ccc(-c2ccccc2-c2nnn[n-]2)cc1.O.O.O.[K+]` has an Activity of 75%.

System: Rattus norvegicus
Assay: Effect on basal heart rate in furosemide treated rat high-renin model at 10 mg/kg, po up to 8 hrs
Type: ADME, organism-based
Set-up: dose 10 mg/kg, route oral
Settings: in vivo
Outline: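 Furosemide 10 mg/kg sc was given 20 and 2 h before the experiment, with food and water withdrawn for 24 h. Mean arterial pressure and heart rate were recorded by polygraph. After about 60 min of stabilization, 10 mg/kg was given orally. Readings were taken at 20, 40 and 60 min, then every 30 min to 8 h.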
In the case of `CCCCc1nc(C)c(CC(=S)N(C)C)c(=O)n1Cc1ccc(-c2ccccc2-c2nnn[n-]2)cc1.O.O.O.[K+]`, the Activity is reported as “Non-toxic”.

System: not listed separately
Assay: Cmax in Sprague-Dawley rat at 3 mg/kg, po
Type: ADME, organism-based
Set-up: dose 3 mg/kg, route oral
Settings: in vivo
Outline: (§1)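 Male Sprague–Dawley rats (n = 7) given a single oral dose of 3 mg/kg. AUC, Cmax, Tmax, t1/2, Cl/F and Vss/F were derived from plasma profiles and reported as mean ± S.D.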
`CCCCc1nc(C)c(CC(=S)N(C)C)c(=O)n1Cc1ccc(-c2ccccc2-c2nnn[n-]2)cc1.O.O.O.[K+]` gave a Cmax of 242 ng/mL.

System: not listed separately
Assay: Toxicity in po dosed mouse assessed maximum tolerated dose
Type: organism-based
Settings: in vivo
Outline: (§2)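 Maximum tolerated dose from a single oral administration.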
For `CCCCc1nc(C)c(CC(=S)N(C)C)c(=O)n1Cc1ccc(-c2ccccc2-c2nnn[n-]2)cc1.O.O.O.[K+]`, the MTD was > 2000 mg/kg.

System: Rattus norvegicus
Assay: Ratio of losartan ED50 to compound ED50 for antihypertensive activity in iv dosed pithed rat model assessed as inhibition of angiotensin 2-induced pressor response
Type: functional
Settings: not given
For `CCCCc1nc(C)c(CC(=O)N(C)C)c(=O)n1Cc1ccc(-c2ccccc2-c2nnn[nH]2)cc1`, the “Ratio ED50” value was 19. In the case of `CCCCc1nc(C)c(CC(=O)N2CCOCC2)c(=O)n1Cc1ccc(-c2ccccc2-c2nnn[nH]2)cc1`, the “Ratio ED50” value is reported as 19. In the case of `CCCCc1nc(C)c(CC(=S)N(C)C)c(=O)n1Cc1ccc(-c2ccccc2-c2nnn[nH]2)cc1`, the “Ratio ED50” value is reported as 19.

System: not listed separately
Assay: Apparent oral clearance in Sprague-Dawley rat at 3 mg/kg
Type: ADME, organism-based
Set-up: dose 3 mg/kg, route oral
Settings: in vivo
Outline: as §1
For `CCCCc1nc(C)c(CC(=S)N(C)C)c(=O)n1Cc1ccc(-c2ccccc2-c2nnn[n-]2)cc1.O.O.O.[K+]`, the CL/F was 84 mL/min/kg.

System: Rattus norvegicus
Assay: Antihypertensive activity in iv dosed pithed rat model assessed as inhibition of angiotensin 2-induced pressor response by gould pressure transducer-coupled grass polygraphy
Type: functional
Settings: not given
Outline: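 Pithed rats had blood pressure recorded by an arterial catheter to a pressure transducer/polygraph. After about 60 min of stabilization, AngII (100 ng/kg iv) was given three times at 15 min intervals to set a basal pressor response. Compound was then given iv, followed by AngII 100 ng/kg iv. ED50 for 50% inhibition of maximal pressor response came from the dose–pressure curve.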
With `CCCCc1nc(C)c(CC(=O)N(C)C)c(=O)n1Cc1ccc(-c2ccccc2-c2nnn[nH]2)cc1` the ED50 was 0.018 mg/kg. Compound `CCCCc1nc(C)c(CC(=S)N(CC)CC)c(=O)n1Cc1ccc(-c2ccccc2-c2nnn[nH]2)cc1` has an ED50 of 0.023 mg/kg. Compound `CCCCc1nc(C)c(CC(=O)N2CCOCC2)c(=O)n1Cc1ccc(-c2ccccc2-c2nnn[nH]2)cc1` has an ED50 of 0.018 mg/kg. In the case of `CCCCc1nc(C)c(CC(=O)N(CC)CC)c(=O)n1Cc1ccc(-c2ccccc2-c2nnn[nH]2)cc1`, the ED50 is reported as 0.089 mg/kg. Work on `CCCCc1nc(C)c(CC(=S)N(C)C)c(=O)n1Cc1ccc(-c2ccccc2-c2nnn[nH]2)cc1` yielded an ED50 of 0.018 mg/kg.

System: Rattus norvegicus
Assay: Drug excretion in Sprague-Dawley rat at 3 mg/kg, po
Type: ADME, organism-based
Set-up: dose 3 mg/kg, route oral
Settings: in vivo
In the case of `CCCCc1nc(C)c(CC(=S)N(C)C)c(=O)n1Cc1ccc(-c2ccccc2-c2nnn[n-]2)cc1.O.O.O.[K+]`, the Ae is reported as “Active”.

System: not listed separately
Assay: Half life in Sprague-Dawley rat at 3 mg/kg, po
Type: ADME, organism-based
Set-up: dose 3 mg/kg, route oral
Settings: in vivo
Outline: as §1
For `CCCCc1nc(C)c(CC(=S)N(C)C)c(=O)n1Cc1ccc(-c2ccccc2-c2nnn[n-]2)cc1.O.O.O.[K+]`, the half-life was 5.3 h.

System: not listed separately
Assay: Oral steady-state volume of distribution in Sprague-Dawley rat at 3 mg/kg
Type: ADME, organism-based
Set-up: dose 3 mg/kg
Settings: in vivo, read-out: Vss/F
Outline: as §1
For `CCCCc1nc(C)c(CC(=S)N(C)C)c(=O)n1Cc1ccc(-c2ccccc2-c2nnn[n-]2)cc1.O.O.O.[K+]`, the Vd/F was 37.3 L/kg.

System: not listed separately
Assay: AUC in Sprague-Dawley rat at 3 mg/kg, po
Type: ADME, organism-based
Set-up: dose 3 mg/kg, route oral
Settings: plasma
Outline: as §1
`CCCCc1nc(C)c(CC(=S)N(C)C)c(=O)n1Cc1ccc(-c2ccccc2-c2nnn[n-]2)cc1.O.O.O.[K+]` showed an AUC of 678 ng·h/mL.

Target: not listed separately
Assay: Displacement of [125I]angiotensin 2 from angiotensin 2 receptor type 1 in Sprague-Dawley rat adrenal cortex membranes after 60 mins by gamma counting
Type: cell membranes, Membrane
Settings: not given
Outline: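 Adrenal cortex membranes came from male Sprague–Dawley rats (200–250 g); the pellet was taken by differential centrifugation up to 100,000 g. Membranes (60–70 µg protein/assay) were suspended in 50 mM Tris–HCl, 10 mM MgCl2, 0.25% BSA, pH 7.4, with [125I]AngII (0.05 nM) and test compound (3×10^-12 to 10^-6 M, DMSO). Incubation ran 60 min at 25 °C and ended by GF/B filtration. IC50 is 50% inhibition of binding.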
With `CCCCc1nc(C)c(CC(=S)N(CC)CC)c(=O)n1Cc1ccc(-c2ccccc2-c2nnn[nH]2)cc1` the IC50 was 6.27 nM. `CCCCc1nc(C)c(CC(=O)N2CCOCC2)c(=O)n1Cc1ccc(-c2ccccc2-c2nnn[nH]2)cc1` gave an IC50 of 23 nM. Compound `CCCCc1nc(C)c(CC(=S)N(C)C)c(=O)n1Cc1ccc(-c2ccccc2-c2nnn[nH]2)cc1` has an IC50 of 0.13 nM.

Organism: Rattus norvegicus
Assay: Displacement of [125I]angiotensin 2 from angiotensin 2 receptor type 1 in Sprague-Dawley rat adrenal cortex membranes at 10 uM after 60 mins by gamma counting
Type: cell membranes
Settings: Membrane
`CCCCc1nc(C)c(CC(=O)N(C)C)c(=O)n1Cc1ccc(-c2ccccc2-c2nnn[nH]2)cc1` gave an inhibition of 71.7%.

System: not listed separately
Assay: Toxicity in po dosed rat assessed maximum tolerated dose
Type: organism-based
Settings: in vivo
Outline: as §2
For `CCCCc1nc(C)c(CC(=S)N(C)C)c(=O)n1Cc1ccc(-c2ccccc2-c2nnn[n-]2)cc1.O.O.O.[K+]`, the MTD was > 2000 mg/kg.

System: not listed separately
Assay: Tmax in Sprague-Dawley rat at 3 mg/kg, po
Type: ADME, organism-based
Set-up: dose 3 mg/kg, route oral
Settings: in vivo
Outline: as §1
With `CCCCc1nc(C)c(CC(=S)N(C)C)c(=O)n1Cc1ccc(-c2ccccc2-c2nnn[n-]2)cc1.O.O.O.[K+]` the Tmax was 6 min.
